ChEMBL document CHEMBL5032512, “A Photohormone for Light-Dependent Control of PPARα in Live Cells” (J Med Chem, 2021)

Tests used:
[1] = target: T1, Peroxisome proliferator-activated receptor delta (Homo sapiens) (UniProt Q03181); assay: Agonist activity at Gal4-fused human PPARdelta LBD transfected in HEK293T cells assessed as maximal relative activation incubated for 14 to 16 hrs by dual-Glo luciferase assay relative to L165,041; assay type: cell-based; conditions: time 14-16 hrs
T1 sequence (whole entry): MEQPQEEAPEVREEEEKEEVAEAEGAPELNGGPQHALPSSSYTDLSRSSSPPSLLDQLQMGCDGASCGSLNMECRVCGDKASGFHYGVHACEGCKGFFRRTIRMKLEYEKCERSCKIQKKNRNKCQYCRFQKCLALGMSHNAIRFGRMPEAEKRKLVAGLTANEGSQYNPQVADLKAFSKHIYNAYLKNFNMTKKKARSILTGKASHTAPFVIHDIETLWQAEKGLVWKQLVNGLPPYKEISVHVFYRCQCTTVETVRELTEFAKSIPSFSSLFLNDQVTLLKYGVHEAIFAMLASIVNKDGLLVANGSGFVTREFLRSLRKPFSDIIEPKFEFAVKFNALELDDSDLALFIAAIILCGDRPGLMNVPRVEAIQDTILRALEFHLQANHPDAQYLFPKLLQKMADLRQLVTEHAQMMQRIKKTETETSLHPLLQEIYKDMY
How it was run: (§1)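 HEK293T cells transiently transfected with pFR-Luc, pRL-SV40 and Gal4 fusion of human PPAR hinge region plus LBD. Compound added 5 h later in Opti-MEM with 0.1% DMSO, then left overnight (14−16 h). Dual-Glo firefly/Renilla luciferase read, giving RLU. Fold activation is taken against the DMSO control. Max relative activation is set against 1 μM GW7647 (α) or L165,041 (δ). EC50 from a four-parameter fit. Duplicates, ≥3 independent runs.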

[2] = target: T2, Peroxisome proliferator-activated receptor delta (Homo sapiens, UniProt Q03181); assay: Agonist activity at Gal4-fused human PPARdelta LBD transfected in HEK293T cells assessed as transcriptional activation incubated for 14 to 16 hrs by dual-Glo luciferase assay; assay type: cell-based; how it was run: as §1
T2 sequence (Q03181 whole entry): T1 sequence (whole entry)

[3] = target: T3, Peroxisome proliferator-activated receptor alpha (Homo sapiens) (UniProt Q07869); assay: Agonist activity at Gal4-fused human PPARalpha LBD transfected in HEK293T cells assessed as maximal relative activation incubated for 14 to 16 hrs by dual-Glo luciferase assay relative to GW7647; assay type: cell-based; conditions: time 14-16 hrs; how it was run: as §1
T3 sequence (whole entry): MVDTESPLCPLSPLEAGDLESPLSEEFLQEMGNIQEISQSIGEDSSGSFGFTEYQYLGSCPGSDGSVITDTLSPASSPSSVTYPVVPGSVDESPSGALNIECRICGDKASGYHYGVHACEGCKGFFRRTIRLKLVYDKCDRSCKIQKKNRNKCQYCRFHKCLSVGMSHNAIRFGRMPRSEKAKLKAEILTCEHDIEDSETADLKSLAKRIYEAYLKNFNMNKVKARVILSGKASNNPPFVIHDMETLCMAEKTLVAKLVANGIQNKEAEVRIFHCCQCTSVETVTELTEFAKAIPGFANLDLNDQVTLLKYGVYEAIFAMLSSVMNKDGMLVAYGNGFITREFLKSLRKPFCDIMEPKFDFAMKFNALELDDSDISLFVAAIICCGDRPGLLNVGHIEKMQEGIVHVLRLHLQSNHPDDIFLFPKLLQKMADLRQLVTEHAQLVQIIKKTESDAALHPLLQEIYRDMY

[4] = target: T4, Peroxisome proliferator-activated receptor gamma (Homo sapiens, UniProt P37231); assay: Agonist activity at Gal4-fused human PPARgamma LBD transfected in HEK293T cells assessed as transcriptional activation incubated for 14 to 16 hrs by dual-Glo luciferase assay; assay type: cell-based
T4 sequence (P37231 whole entry): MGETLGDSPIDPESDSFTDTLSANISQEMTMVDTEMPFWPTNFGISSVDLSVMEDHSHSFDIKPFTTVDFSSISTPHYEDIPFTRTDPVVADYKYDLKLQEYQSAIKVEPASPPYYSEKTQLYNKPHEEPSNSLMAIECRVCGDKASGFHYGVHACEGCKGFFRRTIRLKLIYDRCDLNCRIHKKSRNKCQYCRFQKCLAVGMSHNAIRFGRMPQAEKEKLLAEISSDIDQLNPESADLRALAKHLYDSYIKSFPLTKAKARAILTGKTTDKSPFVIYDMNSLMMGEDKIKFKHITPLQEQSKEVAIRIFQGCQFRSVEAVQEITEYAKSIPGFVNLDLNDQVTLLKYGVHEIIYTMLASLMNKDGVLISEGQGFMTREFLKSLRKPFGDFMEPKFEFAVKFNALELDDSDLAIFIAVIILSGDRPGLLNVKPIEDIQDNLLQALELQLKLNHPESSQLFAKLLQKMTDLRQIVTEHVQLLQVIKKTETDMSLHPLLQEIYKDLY

[5] = target: T5, Peroxisome proliferator-activated receptor alpha (Homo sapiens, UniProt Q07869); assay: Agonist activity at Gal4-fused human PPARalpha LBD transfected in HEK293T cells assessed as transcriptional activation incubated for 14 to 16 hrs by dual-Glo luciferase assay; assay type: cell-based; how it was run: as §1
T5 sequence (Q07869 whole entry): T3 sequence (whole entry)

[6] = Photostability of compound assessed as photochemical switch by measuring cis-isoform at 50 uM incubated for 8 hrs followed by irradiation with 365 nm UV light for 3 mins by HPLC analysis; assay type: physicochemical
[7] = Photostability of compound assessed as photochemical switch by measuring trans-isoform at 50 uM incubated for 8 hrs followed by irradiation with 460 nm UV light for 3 mins by HPLC analysis; assay type: physicochemical

Row | max activation [1] [%] | EC50 [2] [µM] | max activation [3] [%] | EC50 [4] [µM] | EC50 [5] [µM] | max activation ([1]; filed as agonist) [%] | max activation ([3]; filed as agonist) [%] | Stability [6] | Stability [7] | SMILES
1 | 32 | 0.8 | 26 | 1.2 | 0.64 | – | – | – | – | Cc1ccc(/N=N\c2ccc(OCCc3ccc(OC(C)(C)C(=O)O)cc3)c(C)c2)cc1
2 | – | 1.77 | 25 | – | 0.47 | 40 | – | – | – | CC(C)c1ccc(/N=N/c2ccc(OCCc3ccc(OC(C)(C)C(=O)O)cc3)cc2)cc1
3 | – | 0.12 | – | – | 0.04 | 65 | 76 | Stable | – | Cc1ccc(/N=N/c2ccc(OCCc3ccc(OC(C)(C)C(=O)O)cc3)c(Cl)c2)cc1
4 | 31 | 3.8 | 22 | > 10 | 1.1 | – | – | – | – | Cc1ccc(/N=N\c2ccc(OCCc3ccc(OC(C)(C)C(=O)O)cc3)cc2)cc1
5 | 35 | 0.38 | – | – | 0.29 | – | 41 | – | Stable | Cc1ccc(/N=N\c2ccc(OCCc3ccc(OC(C)(C)C(=O)O)cc3)c(Cl)c2)cc1
6 | 39 | 8 | 26 | 3.2 | 0.79 | – | – | – | – | CC(C)(Oc1ccc(CCOc2ccc(/N=N/c3ccc(Cl)cc3)cc2)cc1)C(=O)O
7 | – | 0.41 | – | 1.3 | 0.19 | 40 | 41 | – | – | Cc1ccc(/N=N\c2ccc(OCCc3ccc(OC(C)(C)C(=O)O)cc3)c(C(F)(F)F)c2)cc1
8 | – | 0.24 | – | 0.82 | 0.029 | 46 | 49 | – | – | CC(C)(Oc1ccc(CCOc2ccc(/N=N/c3ccccc3)cc2Cl)cc1)C(=O)O
9 | – | 0.113 | – | 1.2 | 0.07 | 43 | 87 | – | – | Cc1ccc(/N=N/c2ccc(OCCc3ccc(OC(C)(C)C(=O)O)cc3)c(C(F)(F)F)c2)cc1
10 | 34 | 6 | 29 | 6 | 0.8 | – | – | – | – | CC(C)(Oc1ccc(CCOc2ccc(/N=N\c3ccccc3)cc2)cc1)C(=O)O
11 | 22 | 3.4 | 19 | – | 0.28 | – | – | – | – | CC(C)c1ccc(/N=N\c2ccc(OCCc3ccc(OC(C)(C)C(=O)O)cc3)cc2)cc1
12 | 37 | 0.31 | – | – | 0.071 | – | 42 | – | – | CC(C)(Oc1ccc(CCOc2ccc(/N=N\c3ccccc3)cc2C(F)(F)F)cc1)C(=O)O
13 | – | 2.2 | 31 | 2.67 | 1.09 | 61 | – | – | – | CC(C)(Oc1ccc(CCOc2ccc(/N=N/c3ccccc3)cc2)cc1)C(=O)O
14 | 28 | 8.1 | 24 | > 10 | 1.1 | – | – | – | – | CC(C)(Oc1ccc(CCOc2ccc(/N=N\c3ccc(Cl)cc3)cc2)cc1)C(=O)O
15 | – | 0.35 | – | 0.92 | 0.04 | 44 | 45 | – | – | CC(C)(Oc1ccc(CCOc2ccc(/N=N\c3ccccc3)cc2Cl)cc1)C(=O)O
16 | – | 2.8 | – | – | 3.7 | 40 | 40 | – | – | CC(C)(Oc1ccc(COc2ccc(/N=N/c3ccccc3)cc2)cc1)C(=O)O
17 | – | 0.12 | 34 | 2.3 | 0.036 | 47 | – | – | – | Cc1ccc(/N=N/c2ccc(OCCc3ccc(OC(C)(C)C(=O)O)cc3)c(C)c2)cc1
18 | – | 0.14 | – | – | 0.009 | 45 | 46 | – | – | CC(C)(Oc1ccc(CCOc2ccc(/N=N/c3ccccc3)cc2C(F)(F)F)cc1)C(=O)O
19 | 26 | 4.1 | 28 | – | 3.5 | – | – | – | – | CC(C)(Oc1ccc(COc2ccc(/N=N\c3ccccc3)cc2)cc1)C(=O)O
